{"source": "ChEMBL document CHEMBL3867440", "about": "“Hernandezine, a Bisbenzylisoquinoline Alkaloid with Selective Inhibitory Activity against Multidrug-Resistance-Linked ATP-Binding Cassette Drug Transporter ABCB1” (J Nat Prod, 2016)", "key": {"[1]": {"molecular_target": "T1, ATP-dependent translocase ABCB1 (Homo sapiens, UniProt P08183)", "T1 sequence (P08183 whole entry)": "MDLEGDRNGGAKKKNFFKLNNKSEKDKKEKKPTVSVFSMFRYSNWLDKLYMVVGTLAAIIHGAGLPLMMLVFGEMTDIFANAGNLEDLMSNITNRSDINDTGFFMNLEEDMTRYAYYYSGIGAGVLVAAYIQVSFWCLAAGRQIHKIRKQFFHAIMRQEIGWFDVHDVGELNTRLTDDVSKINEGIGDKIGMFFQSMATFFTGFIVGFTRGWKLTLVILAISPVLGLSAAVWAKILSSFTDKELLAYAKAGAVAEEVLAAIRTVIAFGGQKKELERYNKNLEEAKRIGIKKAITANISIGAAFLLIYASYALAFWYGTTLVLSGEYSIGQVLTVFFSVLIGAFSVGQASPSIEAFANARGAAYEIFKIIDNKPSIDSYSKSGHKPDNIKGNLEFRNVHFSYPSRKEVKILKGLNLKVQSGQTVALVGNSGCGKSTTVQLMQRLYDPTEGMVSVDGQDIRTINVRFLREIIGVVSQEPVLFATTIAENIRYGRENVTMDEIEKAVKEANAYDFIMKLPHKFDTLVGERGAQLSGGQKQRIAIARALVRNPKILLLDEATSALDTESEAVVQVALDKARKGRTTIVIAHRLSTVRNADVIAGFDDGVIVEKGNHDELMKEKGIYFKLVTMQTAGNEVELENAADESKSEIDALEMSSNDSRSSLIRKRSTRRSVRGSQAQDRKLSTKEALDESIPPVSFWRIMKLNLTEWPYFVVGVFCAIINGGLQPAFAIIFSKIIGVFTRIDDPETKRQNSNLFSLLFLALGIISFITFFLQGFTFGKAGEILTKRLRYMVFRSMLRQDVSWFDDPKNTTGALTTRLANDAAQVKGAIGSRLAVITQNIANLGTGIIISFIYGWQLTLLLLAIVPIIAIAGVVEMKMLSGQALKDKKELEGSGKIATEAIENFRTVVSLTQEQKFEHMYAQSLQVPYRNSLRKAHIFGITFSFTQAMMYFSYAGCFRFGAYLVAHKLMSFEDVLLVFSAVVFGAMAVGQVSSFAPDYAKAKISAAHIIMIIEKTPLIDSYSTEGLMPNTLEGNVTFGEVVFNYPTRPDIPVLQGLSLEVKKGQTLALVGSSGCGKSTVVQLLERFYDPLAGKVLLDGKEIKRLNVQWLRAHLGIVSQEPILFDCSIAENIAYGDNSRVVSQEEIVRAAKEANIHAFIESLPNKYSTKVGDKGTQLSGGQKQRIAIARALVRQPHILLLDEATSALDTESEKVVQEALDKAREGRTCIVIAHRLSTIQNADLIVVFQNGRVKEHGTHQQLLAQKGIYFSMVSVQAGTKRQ", "assay": "Inhibition of human ABCB1 transfected in HEK293 cells assessed as potentiation of doxorubicin-induced cytotoxicity by measuring doxorubicin resistance ratio at 200 nM after 72 hrs by CCK8 assay relative to parental HEK293 cells (reference value: 96)", "format": "cell-based", "settings": "hek293, 72 h, 0.2 µM; call rule not given here"}, "[2]": {"molecular_target": "T1, ATP-dependent translocase ABCB1", "assay": "Inhibition of ABCB1 in human KBV1 cells assessed as potentiation of doxorubicin-induced cytotoxicity by measuring doxorubicin resistance ratio at 100 nM after 72 hrs by MTT assay relative to parental KB-3-1 cells (reference value: 34)", "format": "cell-based", "settings": "kbv1, 72 h, 0.1 µM", "procedure,_shortened": "(§1)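 Cells were kept in drug-free DMEM with 10% FCS for 7 days before assay, then plated at 5000 cells/well for 24 h. Drug at various concentrations was added with a nontoxic fixed level of modulator for 72 h, and the read-out was MTT. IC50 came from fitted curves (≥3 experiments). RR = IC50 of the resistant line / IC50 of the parental line.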"}, "[3]": {"molecular_target": "T1, ATP-dependent translocase ABCB1", "assay": "Binding affinity to Vanadate-sensitive ABCB1 (unknown origin)"}, "[4]": {"molecular_target": "T1, ATP-dependent translocase ABCB1", "assay": "Inhibition of ABCB1 in human NCI-ADR-RES cells assessed as potentiation of doxorubicin-induced cytotoxicity by measuring doxorubicin resistance ratio at 50 nM after 72 hrs by MTT assay relative to parental OVCAR8 cells (reference value: 46)", "format": "cell-based", "settings": "ovcar-8, 72 h, 0.05 µM", "procedure,_shortened": "as §1"}, "[5]": {"molecular_target": "T1, ATP-dependent translocase ABCB1", "assay": "Inhibition of ABCB1 in human NCI-ADR-RES cells assessed as potentiation of vincristine-induced cytotoxicity by measuring vincristine resistance ratio at 500 nM after 72 hrs by MTT assay relative to parental OVCAR8 cells (reference value: 435)", "format": "cell-based", "settings": "ovcar-8, 72 h, 0.5 µM", "procedure,_shortened": "as §1"}, "[6]": {"assay": "Cytotoxicity against HEK293 cells assessed as reduction in cell viability at 1 uM after 72 hrs by CCK8 assay", "format": "toxicity, cell-based", "settings": "human, hek293, 72 h"}, "[7]": {"molecular_target": "T1, ATP-dependent translocase ABCB1", "assay": "Inhibition of ABCB1 in human KBV1 cells assessed as potentiation of colchicine-induced cytotoxicity by measuring colchicine resistance ratio at 50 nM after 72 hrs by MTT assay relative to parental KB-3-1 cells (reference value: 55)", "format": "cell-based", "settings": "kbv1, 72 h, 0.05 µM", "procedure,_shortened": "as §1"}, "[8]": {"test_system": "KB 3-1", "assay": "Potentiation of colchicine-induced apoptosis in human KB-3-1 cells assessed as viable cells at 1 uM after 48 hrs by Annexin V-FITC/propidium iodide staining based FACS analysis (reference value: 38.9%)", "format": "functional", "settings": "KB 3-1, 48 h, read-out: Activity"}, "[9]": {"molecular_target": "T1, ATP-dependent translocase ABCB1", "assay": "Inhibition of ABCB1 in human KBV1 cells assessed as potentiation of colchicine-induced cytotoxicity by measuring colchicine resistance ratio at 100 nM after 72 hrs by MTT assay relative to parental KB-3-1 cells (reference value: 55)", "format": "cell-based", "settings": "kbv1, 72 h, 0.1 µM", "procedure,_shortened": "as §1"}, "[10]": {"molecular_target": "T1, ATP-dependent translocase ABCB1", "assay": "Inhibition of human ABCB1-mediated efflux transfected in HEK293 cells assessed as accumulation of fluorescent dye at 1 uM by calcein-AM dye based FACS analysis", "format": "cell-based", "settings": "hek293, 1 µM", "procedure,_shortened": "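The HEK293 cells, transfected with human ABCB1 (parental HEK293 as control), were trypsinized and resuspended in IMDM with 5% FCS. Calcein-AM was added to 3 × 10^5 cells in 4 mL, with or without test compound (single 1 μM or a concentration series) or 3 μM tariquidar. Fluorescence was read immediately by flow cytometry. Results are the mean ± SEM of at least three experiments.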"}, "[11]": {"test_system": "KB-V1", "assay": "Induction of apoptosis in human KBV1 cells assessed as viable cells at 1 uM after 48 hrs by Annexin V-FITC/propidium iodide staining based FACS analysis (reference value: 86.1%)", "format": "functional", "settings": "KB-V1, 48 h, read-out: Activity"}, "[12]": {"test_system": "KB 3-1", "assay": "Induction of apoptosis in human KB-3-1 cells assessed as necrotic cells at 1 uM after 48 hrs by Annexin V-FITC/propidium iodide staining based FACS analysis (reference value: 0.7%)", "format": "functional"}, "[13]": {"molecular_target": "T1, ATP-dependent translocase ABCB1", "assay": "Inhibition of ABCB1 in human NCI-ADR-RES cells assessed as potentiation of doxorubicin-induced cytotoxicity at 1 uM after 72 hrs by MTT assay", "format": "cell-based", "procedure,_shortened": "(§2)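 The cells were kept in drug-free medium for 7 days. They were seeded at 5000 cells/well, allowed to attach for 24 h at 37 °C, then exposed to graded doxorubicin with or without 50–500 nM test compound or 1 μM tariquidar for a further 72 h. Viability was read by MTT. Results are means of at least three independent experiments.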"}, "[14]": {"molecular_target": "T1, ATP-dependent translocase ABCB1", "assay": "Inhibition of ABCB1 in human KBV1 cells assessed as potentiation of vincristine-induced cytotoxicity by measuring vincristine resistance ratio at 500 nM after 72 hrs by MTT assay relative to parental KB-3-1 cells (reference value: 356)", "format": "cell-based", "settings": "kbv1, 72 h, 0.5 µM", "procedure,_shortened": "as §1"}, "[15]": {"molecular_target": "T1, ATP-dependent translocase ABCB1", "assay": "Inhibition of ABCB1 in human KBV1 cells assessed as potentiation of doxorubicin-induced cytotoxicity at 1 uM after 72 hrs by MTT assay", "format": "cell-based", "settings": "kbv1, 72 h", "procedure,_shortened": "as §2"}, "[16]": {"molecular_target": "T1, ATP-dependent translocase ABCB1", "assay": "Inhibition of ABCB1 in human KBV1 cells assessed as potentiation of doxorubicin-induced cytotoxicity by measuring doxorubicin resistance ratio at 200 nM after 72 hrs by MTT assay relative to parental KB-3-1 cells (reference value: 34)", "format": "cell-based", "settings": "kbv1, 72 h, 0.2 µM", "procedure,_shortened": "as §1"}, "[17]": {"molecular_target": "T1, ATP-dependent translocase ABCB1", "assay": "Inhibition of ABCB1 in human NCI-ADR-RES cells assessed as potentiation of vincristine-induced cytotoxicity by measuring vincristine resistance ratio at 100 nM after 72 hrs by MTT assay relative to parental OVCAR8 cells (reference value: 435)", "format": "cell-based", "settings": "ovcar-8, 72 h, 0.1 µM", "procedure,_shortened": "as §1"}, "[18]": {"molecular_target": "Multidrug resistance-associated protein 1 (Homo sapiens, UniProt P33527)", "sequence (P33527 whole entry)": "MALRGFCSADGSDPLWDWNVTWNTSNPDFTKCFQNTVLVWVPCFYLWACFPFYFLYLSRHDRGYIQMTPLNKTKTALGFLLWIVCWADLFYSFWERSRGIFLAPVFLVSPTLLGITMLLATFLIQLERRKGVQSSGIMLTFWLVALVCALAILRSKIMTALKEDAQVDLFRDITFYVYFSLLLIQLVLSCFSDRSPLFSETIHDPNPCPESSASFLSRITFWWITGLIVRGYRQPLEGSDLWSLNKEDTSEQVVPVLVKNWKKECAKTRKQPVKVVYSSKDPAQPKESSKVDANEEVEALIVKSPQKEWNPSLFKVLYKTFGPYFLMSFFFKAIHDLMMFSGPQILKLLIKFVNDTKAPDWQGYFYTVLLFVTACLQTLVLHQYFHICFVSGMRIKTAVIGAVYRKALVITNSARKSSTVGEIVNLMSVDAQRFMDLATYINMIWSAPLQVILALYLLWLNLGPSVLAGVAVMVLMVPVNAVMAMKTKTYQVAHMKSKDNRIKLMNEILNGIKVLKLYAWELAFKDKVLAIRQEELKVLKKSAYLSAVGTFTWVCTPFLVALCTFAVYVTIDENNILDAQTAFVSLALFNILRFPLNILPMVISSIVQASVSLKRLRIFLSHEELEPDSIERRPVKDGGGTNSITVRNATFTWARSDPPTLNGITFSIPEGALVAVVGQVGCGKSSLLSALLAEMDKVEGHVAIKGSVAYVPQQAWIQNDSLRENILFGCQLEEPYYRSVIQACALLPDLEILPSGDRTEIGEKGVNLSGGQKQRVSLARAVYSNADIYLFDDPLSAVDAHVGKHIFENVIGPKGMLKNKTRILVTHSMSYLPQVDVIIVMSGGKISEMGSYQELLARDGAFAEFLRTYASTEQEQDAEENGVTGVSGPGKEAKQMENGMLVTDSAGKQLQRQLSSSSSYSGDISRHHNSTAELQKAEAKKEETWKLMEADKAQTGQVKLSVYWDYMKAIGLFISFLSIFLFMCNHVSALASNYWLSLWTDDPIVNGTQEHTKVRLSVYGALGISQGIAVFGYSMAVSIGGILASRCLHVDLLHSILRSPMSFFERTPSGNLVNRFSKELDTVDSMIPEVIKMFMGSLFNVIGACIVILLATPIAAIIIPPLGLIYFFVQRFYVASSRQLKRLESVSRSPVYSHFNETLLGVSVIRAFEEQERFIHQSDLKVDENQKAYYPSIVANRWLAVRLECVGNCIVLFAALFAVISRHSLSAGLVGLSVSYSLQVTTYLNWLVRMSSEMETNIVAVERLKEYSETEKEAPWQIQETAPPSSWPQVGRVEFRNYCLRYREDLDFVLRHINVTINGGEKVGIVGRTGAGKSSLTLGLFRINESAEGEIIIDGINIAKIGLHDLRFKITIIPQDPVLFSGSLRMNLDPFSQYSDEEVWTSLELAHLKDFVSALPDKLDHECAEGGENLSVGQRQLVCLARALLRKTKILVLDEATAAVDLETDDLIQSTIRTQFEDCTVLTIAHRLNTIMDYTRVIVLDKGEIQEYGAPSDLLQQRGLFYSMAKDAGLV", "assay": "Inhibition of human ABCC1 transfected in HEK293 cells assessed as potentiation of etoposide-induced cytotoxicity by measuring etoposide resistance ratio at 500 nM after 72 hrs by CCK8 assay relative to parental HEK293 cells (reference value: 350)", "format": "cell-based", "settings": "hek293, 72 h, 0.5 µM"}, "[19]": {"molecular_target": "T1, ATP-dependent translocase ABCB1", "assay": "Inhibition of ABCB1 in human NCI-ADR-RES cells assessed as potentiation of colchicine-induced cytotoxicity by measuring colchicine resistance ratio at 500 nM after 72 hrs by MTT assay relative to parental OVCAR8 cells (reference value: 59)", "format": "cell-based", "settings": "ovcar-8, 72 h, 0.5 µM", "procedure,_shortened": "as §1"}, "[20]": {"molecular_target": "T1, ATP-dependent translocase ABCB1", "assay": "Inhibition of ABCB1 in human NCI-ADR-RES cells assessed as potentiation of vincristine-induced cytotoxicity by measuring vincristine resistance ratio at 200 nM after 72 hrs by MTT assay relative to parental OVCAR8 cells (reference value: 435)", "format": "cell-based", "settings": "ovcar-8, 72 h, 0.2 µM", "procedure,_shortened": "as §1"}, "[21]": {"molecular_target": "T1, ATP-dependent translocase ABCB1", "assay": "Inhibition of ABCB1 in human KBV1 cells assessed as potentiation of vincristine-induced cytotoxicity by measuring vincristine resistance ratio at 50 nM after 72 hrs by MTT assay relative to parental KB-3-1 cells (reference value: 356)", "format": "cell-based", "settings": "kbv1, 72 h, 0.05 µM", "procedure,_shortened": "as §1"}, "[22]": {"molecular_target": "T1, ATP-dependent translocase ABCB1", "assay": "Inhibition of ABCB1 in human KBV1 cells assessed as potentiation of vincristine-induced cytotoxicity by measuring vincristine resistance ratio at 100 nM after 72 hrs by MTT assay relative to parental KB-3-1 cells (reference value: 356)", "format": "cell-based", "settings": "kbv1, 72 h, 0.1 µM", "procedure,_shortened": "as §1"}, "[23]": {"molecular_target": "T1, ATP-dependent translocase ABCB1", "assay": "Inhibition of ABCB1 in human KBV1 cells assessed as potentiation of doxorubicin-induced cytotoxicity by measuring doxorubicin resistance ratio at 50 nM after 72 hrs by MTT assay relative to parental KB-3-1 cells (reference value: 34)", "format": "cell-based", "settings": "kbv1, 72 h, 0.05 µM", "procedure,_shortened": "as §1"}}}
{"smiles": "COc1ccc2cc1Oc1ccc(cc1)C[C@H]1c3cc(c(OC)cc3CCN1C)Oc1c(OC)c(OC)c(OC)c3c1[C@H](C2)N(C)CC3", "note": "[HERNANDEZINE]", "values": [{"measurement": "Ratio", "setting": "[1]", "result": 8}, {"measurement": "Ratio", "setting": "[2]", "result": 5}, {"measurement": "Ki", "setting": "[3]", "result": 0.02, "unit": "µM"}, {"measurement": "Ratio", "setting": "[4]", "result": 26}, {"measurement": "Ratio", "setting": "[5]", "result": 19}, {"measurement": "Activity", "setting": "[6]", "result": "Non-Toxic"}, {"measurement": "Ratio", "setting": "[7]", "result": 31}, {"measurement": "viability at 1 µM", "setting": "[8]", "result": 37.4, "unit": "%"}, {"measurement": "Ratio", "setting": "[9]", "result": 21}, {"measurement": "inhibition (INH)", "setting": "[10]", "result": "Active"}, {"measurement": "viability at 1 µM", "setting": "[11]", "result": 87.6, "unit": "%"}, {"measurement": "Activity", "setting": "[12]", "result": 0.2, "unit": "%"}, {"measurement": "inhibition (INH)", "setting": "[13]", "result": "Active"}, {"measurement": "Ratio", "setting": "[14]", "result": 3}, {"measurement": "inhibition (INH)", "setting": "[15]", "result": "Active"}, {"measurement": "Ratio", "setting": "[16]", "result": 2}, {"measurement": "Ratio", "setting": "[17]", "result": 433}, {"measurement": "Ratio", "setting": "[18]", "result": 547}, {"measurement": "Ratio", "setting": "[19]", "result": 4}, {"measurement": "Ratio", "setting": "[20]", "result": 196}, {"measurement": "Ratio", "setting": "[21]", "result": 325}, {"measurement": "Ratio", "setting": "[22]", "result": 169}, {"measurement": "Ratio", "setting": "[23]", "result": 9}]}
